Laboratory results from ChEMBL document CHEMBL1124433 (J Med Chem, 1989).

Columns and labels:
L1210 [1] = assay: Concentration that inhibits the proliferation of L1210 cells by 50%; format: functional, cell-based; details: Mus musculus
Procedure, shortened: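 L1210 murine leukemia cells were incubated with drug at various concentrations for 60 min at 37 °C. Colonies were stained with tetrazolium and counted; cloning efficiency is 8-10%. IC50 is the drug concentration in the agar giving 50% fewer colonies.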

L1210 [2] = assay: Protein associated single strand breaks, measured after cell lysis and proteinase K treatment at 10 uM concentration of the compound; format: functional, Mus musculus
Procedure, shortened: (§1)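 L1210 cells were exposed to compound for 1 h and DNA strand breaks were measured by alkaline elution, expressed as rad equivalents. Protein-associated breaks were read after cell lysis plus proteinase K treatment. Non-protein-associated breaks were read after lysis without proteinase K.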

[3] = test system: DNA topoisomerase 1 (Bos taurus); assay: Concentration that produces 50% DNA cleavage mediated by DNA topoisomerase I; neg= negative is no enzyme mediated DNA cleavage at the highest conc tested at 50 uM
L1210 [4] = assay: Non-protein associated single strand breaks, measured after cell lysis in the absence of proteinase K treatment at 10 uM concentration of the compound; format: functional, Mus musculus; procedure, shortened: as §1
[5] = test system: DNA topoisomerase 1 (Bos taurus); assay: Concentration that produces 50% DNA cleavage mediated by DNA topoisomerase I
[6] = test system: DNA topoisomerase 1 (Bos taurus); assay: Concentration that produces 50% DNA cleavage mediated by topoisomerase I; neg= negative is no enzyme mediated DNA cleavage at the highest conc tested at 50 uM
L1210 [7] = assay: Protein associated single strand breaks, measured after cell lysis and proteinase K treatment at 2 uM concentration of the compound; format: functional, Mus musculus
Procedure, shortened: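 L1210 cells exposed to drug for 1 h, then alkaline elution. Lysis followed by proteinase K treatment to score protein-associated single-strand breaks. Expressed as rad equivalents.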

L1210 [8] = assay: Non-protein associated single strand breaks, measured after cell lysis in the absence of proteinase K treatment at 2 uM concentration of the compound; format: functional, Mus musculus
Procedure, shortened: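 L1210 cells exposed to drug for 1 h, then alkaline elution. Cells lysed without proteinase K treatment to score single-strand breaks not bound to protein. Expressed as rad equivalents.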

L1210 [9] = assay: Non-protein associated single strand breaks, measured after cell lysis in the absence of proteinase K treatment at 20 uM concentration of the compound; format: functional, Mus musculus; procedure, shortened: as §1
L1210 [10] = assay: Protein associated single strand breaks, measured after cell lysis and proteinase K treatment at 20 uM concentration of the compound; format: functional, Mus musculus; procedure, shortened: as §1
L1210 [11] = assay: Non-protein associated single strand breaks, measured after cell lysis in the absence of proteinase K treatment at 35 uM concentration of the compound; format: functional, Mus musculus; procedure, shortened: as §1
L1210 [12] = assay: Non-protein associated single strand breaks, measured after cell lysis in the absence of proteinase K treatment at 3.5 uM concentration of the compound; format: functional, Mus musculus; procedure, shortened: as §1
L1210 [13] = assay: Protein associated single strand breaks, measured after cell lysis and proteinase K treatment at 35 uM concentration of the compound; format: functional, Mus musculus; procedure, shortened: as §1

Structure (SMILES)	IC50 (L1210 [1]) [nM]	CC50 [3]	other results
CC[C@@]1(O)C(=O)NCc2c1cc1n(c2=O)Cc2cc3ccccc3nc2-1	> 2000	Negative	Radiation equivalent (L1210 [2]): <100; Radiation equivalent (L1210 [4]): <100
CC[C@]1(O)c2cc3n(c(=O)c2COC1O)Cc1cc2ccccc2nc1-3 (some centres not stated)	2700	Negative	Radiation equivalent (L1210 [2]): <100; Radiation equivalent (L1210 [4]): <100
CC[C@@](O)(C(=O)NC(C)C)c1cc2n(c(=O)c1CO)Cc1cc3ccccc3nc1-2			CC50 [5]: 5000 nM
CCC1OC(=O)c2c1cc1n(c2=O)Cc2cc3ccccc3nc2-1 (configuration not stated)	> 5900	Negative	
CC[C@@]1(O)C(=O)SCc2c1cc1n(c2=O)Cc2cc3ccccc3nc2-1	2900		CC50 [6]: Negative
CC[C@@](O)(C(=O)O)c1cc2n(c(=O)c1CO)Cc1cc3ccccc3nc1-2	14		CC50 [5]: 900 nM
CC[C@H]1C(=O)OCc2c1cc1n(c2=O)Cc2cc3ccccc3nc2-1	590	Negative	
CC[C@@]1(O)C(=O)OCc2c1cc1n(c2=O)Cc2cc3ccccc3nc2-1 [CAMPTOTHECIN]	14		Radiation equivalent (L1210 [7]): 342; Radiation equivalent (L1210 [8]): 240
O=C1OCc2c1cc1n(c2=O)Cc2cc3ccccc3nc2-1	> 5900	Negative	
C=C1CC(CC)(c2cc3n(c(=O)c2C)Cc2cc4ccccc4nc2-3)OC1=O (configuration not stated)	94		Radiation equivalent (L1210 [9]): 1360; CC50 [6]: Negative; Radiation equivalent (L1210 [7]): <100; Radiation equivalent (L1210 [8]): <100; Radiation equivalent (L1210 [10]): <100
CCC1(O)OCc2c1cc1n(c2=O)Cc2cc3ccccc3nc2-1 (configuration not stated)	> 5900		CC50 [6]: Negative
CC[C@@]1(OC(C)=O)C(=O)OCc2c1cc1n(c2=O)Cc2cc3ccccc3nc2-1	390	Negative	
O=c1c2cocc2c(O)c2n1Cc1cc3ccccc3nc1-2	92	Negative	Radiation equivalent (L1210 [11]): 1000; Radiation equivalent (L1210 [12]): 175; Radiation equivalent (L1210 [13]): <100
